aDG glyco up: activators of alpha-DG glycosylation, primary screen, uHTS, Pro5-aDG cells, AlphaScreen; alpha-DG glycosylation AlphaScreen (IIH6); 0% Pro5, 100% B10-LARGE cell signal; activation, % at 10 µM; 360,000 tested, 0.22% active; AID 624168, 2012;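 active means activation of at least 8% versus controls, or a plate z-score of at least 8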;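 further: Pro5 are CHO cells carrying HIG-tagged alpha-DG that lacks glycosylation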
Jurkat NFkB inh: inhibitors of induced NF-kB luciferase reporter, primary screen, TCR NF-kB activation inhibitor project, cell-based, luminescence, uHTS; inhibition, % at 4 µM; 330,000 tested, 0.53% active; Jurkat, PMA/ionomycin-induced NF-kB luciferase reporter; AID 435003, 2010; in the data active means inhibition above about 50%
MPTP block: mitochondrial permeability transition pore inhibitors, primary screen, biochemical, isolated mouse mitochondria, absorbance; Ca2+ swelling absorbance, 30 min; inhibition, % at 10 µM; 360,000 tested, 1.4% active; AID 602449, 2012;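 active means inhibition of 50% or more, scaled per plate between neutral and stimulator controls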
NR2E3 ag-1: inhibitors of NR2E3-RetCOR corepressor binding, primary screen, NR2E3 agonist project, biochemical, TR-FRET, GST-NR2E3, biotin-RetCOR. 1536-well. Photoreceptor-specific nuclear receptor (Homo sapiens), Q9Y5X4. 320,000 tested, 0.12% active. inhibition of corepressor binding, % at 4.78 µM. AID 2300, 2010;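 active means percent inhibition above the cutoff of mean plus 3 SD of all tested compounds, set per screening campaign, cut at about 20% in these data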
Target sequence (Q9Y5X4 whole entry, looked up): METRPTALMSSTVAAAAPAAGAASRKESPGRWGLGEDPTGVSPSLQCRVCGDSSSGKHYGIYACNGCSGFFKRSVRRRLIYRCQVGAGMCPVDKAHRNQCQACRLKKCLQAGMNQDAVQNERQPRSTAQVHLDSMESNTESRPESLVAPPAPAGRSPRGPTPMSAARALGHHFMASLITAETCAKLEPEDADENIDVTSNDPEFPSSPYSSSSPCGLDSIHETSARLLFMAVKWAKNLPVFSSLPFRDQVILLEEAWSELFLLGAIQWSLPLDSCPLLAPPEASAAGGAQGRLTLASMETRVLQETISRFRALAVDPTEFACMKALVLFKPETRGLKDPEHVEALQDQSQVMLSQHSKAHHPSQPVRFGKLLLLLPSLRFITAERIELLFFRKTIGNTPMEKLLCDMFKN
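System: GST-tagged NR2E3 plus biotinylated RetCOR corepressor; Buffer or medium: pH 7.5 Tris-based buffer; Probe or stimulus: RetCOR corepressor, biotinylated, 7 nM; Doses: compound at 4.8 µM, single dose; Schedule: 5 h incubation at 4 °C; Technique: time-resolved FRET; Evaluation: percent inhibition of TR-FRET ratio; Replication: one well per compound, singlicate testing.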
697 NFkB inh: inhibitors of PMA/ionomycin-induced NF-kB reporter, 697 cells, primary screen, B-cell NF-kB inhibitor project, cell-based, luminescence, uHTS | 697 B-cell NF-kB luciferase reporter, 16 h | inhibition, % at 4 µM | 330,000 tested, 0.33% active | AID 435022, 2010; in the data active means inhibition above about 35%
NR2E3 ag-2: NR2E3 agonists in two-hybrid cells, primary screen, cell-based, luminescence, CHO-S, Gal4-NCOR/VP16-NR2E3. AID 602229, 2012. 360,000 tested, 0.35% active. luciferase. inhibition of corepressor binding, % at 3.98 µM. Photoreceptor-specific nuclear receptor (Homo sapiens), Q9Y5X4;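 active means inhibition above the mean of all tested compounds plus 3 SD, cut at about 70% in these data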;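 further: higher means lower luciferase signal from less NR2E3 corepressor binding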
Jurkat NFkB conf: PMA/ionomycin-induced NF-kB reporter inhibitors, Jurkat retest, confirmation, T-cell NF-kB inhibitor project, cell-based, luminescence, single concentration. shares compounds with Jurkat NFkB inh. Jurkat NF-kB luciferase, 16 h. inhibition, % at 4 µM. 2,700 tested, 27% active. AID 435020, 2010;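 active means inhibition reaching about 45% at 4 µM in either replicate, limit read from the data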
Numbers stand for hits; 0 = inactive; - = not tested or not shown. In the library only some 2.4% were active in any assay of this set; here they are far more common.

SMILES | aDG glyco up | Jurkat NFkB inh | MPTP block | NR2E3 ag-1 | 697 NFkB inh | NR2E3 ag-2 | Jurkat NFkB conf
COc1cc2ncnc(NCc3cc(F)ccc3F)c2cc1OC | 0 | 0 | 0 | 0 | 0 | 0 | -
COc1cccc(N2CCN(C(=O)c3ccc(CS(=O)c4ccccc4C)o3)CC2)c1 (stereo not given) | 0 | 56 | 0 | 0 | 0 | 0 | 36
COC(=O)C[C@H]1CC[C@H](NC(=O)Nc2ccccc2F)[C@@H](CO)O1 | 0 | - | 0 | - | - | - | -
Cc1ccc(NC(=O)/C(Cl)=C\c2ccccc2)cc1 | 0 | 0 | 0 | 0 | 0 | 0 | 0
O=C1c2ccccc2OC2(C=Cc3ccccc3O2)N1Cc1ccccc1 (stereo not given) | 0 | 0 | 0 | 0 | 0 | 0 | -
Cc1cc(=O)[nH]c(SCC(=O)c2ccc(F)c(C)c2)n1 | 0 | 0 | 0 | 0 | 0 | 0 | -
Oc1c(N=NC(=S)Nc2ccccc2F)c2ccccc2n1Cc1ccccc1 | 0 | 0 | 0 | 0 | 0 | 0 | -
CCOC(=O)c1c(O)cc(C)cc1Nc1ccccc1 | 0 | 0 | 0 | 0 | 0 | 0 | -
CCN1CCN(c2cc(C)c3cc(NC(=O)c4ccc(OC)c(OC)c4)ccc3n2)CC1 | 0 | 57 | 0 | 0 | 0 | 0 | 0
COc1cccc2cc(-c3csc(NC(=O)CCC(=O)NCCCN4CCC(C)CC4)n3)c(=O)oc12 | 0 | 0 | 0 | 0 | 0 | 0 | 0
Cc1nc(-c2ccc(NC(=O)c3ccc(Br)o3)cc2)cs1 | 0 | 0 | 0 | 0 | 0 | 0 | 0
COc1ccccc1CNC(=O)c1cccc(-c2ccc(C)c3ccccc23)n1 | - | 61 | - | 0 | 0 | - | 0
COC(=O)c1c(-c2cccnc2)csc1NC(=O)c1cc(C)on1 | 0 | 0 | 0 | 0 | 0 | 0 | 0
CCN(Cc1ccccc1)S(=O)(=O)c1ccc(C(=O)N(CCCN(C)C)c2nc3cc(C)cc(C)c3s2)cc1 | 0 | 0 | 0 | 0 | 0 | 0 | -
CC(C)(C)OC(=O)N1CCCC(C(=O)Nc2ccc(C(=O)N3CCCC3)cc2)C1 (stereo not given) | 0 | 0 | 0 | - | 0 | 0 | -
O=C(Nc1ccc(Cl)cc1C(=O)NCc1cccnc1)c1ccc(Cl)cc1Cl | 0 | 50.8 | 0 | 0 | 0 | 0 | 0
O=C(CNC(=O)c1ccco1)N=Nc1c(O)n(CCc2ccccc2)c2ccccc12 | 0 | 67 | 0 | 0 | 0 | 0 | 51
C=CCNC(=S)Nc1nc2c(cc1C(=O)OCC)CCCC2 | 0 | 0 | 0 | 0 | 0 | 0 | -
CCOC(=O)N1CCN(C(=O)COC(=O)CSc2ccc([N+](=O)[O-])cc2)CC1 | 0 | 0 | 0 | 0 | 0 | 0 | -
CCOC(=O)c1noc2c1CCC2 | 0 | - | 0 | - | - | - | -
Cc1nn(Cc2noc(C(=O)NCC3CCCO3)n2)c(C)c1Br (stereo not given) | 0 | 0 | 0 | 0 | 0 | 0 | -
Cc1noc(NS(=O)(=O)c2ccc(NC(=O)c3oc4ccc(Cl)cc4c3C)cc2)c1C | 0 | 0 | 0 | 0 | 0 | 0 | -
O=C(c1ccc(F)cc1F)C1CCN(c2ccc([N+](=O)[O-])cn2)CC1 | 0 | 85.6 | 0 | 0 | 0 | 0 | 0
CCOC(=O)c1ccc(-c2c(-c3cc(OC)c(OC)c(OC)c3)noc2C)cc1F | 0 | 57 | 0 | 0 | 0 | 0 | 0
CCN(CC)c1ccc(NC(=O)CSc2nc(C3CC3)nc3ccccc23)cc1C | 0 | 59 | 0 | 0 | 0 | 0 | 0
CCOc1cccc2cc(-c3csc(NC(=O)CCC(=O)NCCCN4CCC(C)CC4)n3)c(=O)oc12 | - | 0 | - | 0 | 0 | - | 0
Cc1cc(OCc2cc(C(=O)NC3CCC3)no2)cc(C)c1Cl | 0 | 0 | 0 | 0 | 0 | 0 | -

Screening results as filed in PubChem.
